A selection: hits, their analogues and other compounds. The true share with any hit is near 4.4%.
MsrA inhibitor: inhibits bovine methionine sulfoxide reductase A; 360,000 compounds, 0.75% hits; purified bovine MsrA, absorbance read-out; inhibition, % at 15.5 µM
TbMetRS inhib: Trypanosoma brucei MetRS inhibition | purified T. brucei MetRS, ATP depletion, Kinase-Glo luminescence | inhibition, % at 11.9 µM | 360,000 compounds, 0.4% hits;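 active = inhibition above a per-plate cutoff of the control wells' mean inhibition plus 3 SD, cut at about 5.5% in these data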
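Measured by: Kinase-Glo luciferase luminescence reporting remaining unconsumed ATP. Material: purified T. brucei MetRS enzyme. Doses: 11.9 µM compound single dose, 0.9% DMSO. Medium: HEPES buffer containing pyrophosphatase, BSA, spermine, DTT. Times: 15 min preincubation, 2 h reaction, all 25 °C. Reagent: methionine, ATP and bulk E. coli tRNA.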
m5-HT2A agonist: activates the mouse 5-HT2A serotonin receptor | activation, % at 7.6 µM | CHO-K1 mHTR2A beta-arrestin complementation, luminescence; percent of 30 µM serotonin response | P35363 | 360,000 compounds, 0.66% hits | AID 624169;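 active = activation above a run cutoff, the mean activation of all tested compounds plus 3 SD, cut at about 14% in these data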
Target sequence (P35363 whole entry, looked up): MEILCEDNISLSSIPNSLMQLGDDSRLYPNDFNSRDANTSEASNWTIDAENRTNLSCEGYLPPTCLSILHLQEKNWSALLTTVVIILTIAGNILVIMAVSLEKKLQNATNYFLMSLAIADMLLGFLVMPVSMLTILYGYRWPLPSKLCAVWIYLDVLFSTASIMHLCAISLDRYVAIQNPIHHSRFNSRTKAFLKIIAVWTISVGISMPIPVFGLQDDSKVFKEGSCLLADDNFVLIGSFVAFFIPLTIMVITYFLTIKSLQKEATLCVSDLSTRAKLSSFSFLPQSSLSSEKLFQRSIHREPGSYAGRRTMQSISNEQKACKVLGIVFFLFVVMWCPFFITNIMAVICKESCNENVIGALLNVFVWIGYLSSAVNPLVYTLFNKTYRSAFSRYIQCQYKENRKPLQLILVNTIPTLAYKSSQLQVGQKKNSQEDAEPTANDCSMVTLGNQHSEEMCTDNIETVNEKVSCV
AHR activator: activators of human aryl hydrocarbon receptor; AHR-responsive luciferase reporter cells, luminescence; activation, % at 5 µM; 320,000 compounds, 2.5% hits; in the data active = activation above about 47%
bovine MsrA act: activators of bovine methionine sulfoxide reductase A; activation, % at 10.6 µM; 360,000 compounds, 0.3% hits; purified bovine MsrA, absorbance read-out; in the data active = activation above about 7.5%
AI-2 QS modul: modulators of Vibrio harveyi AI-2 quorum sensing system. Vibrio harveyi JMH597 AI-2 luminescence/OD600 ratio, 9 h; hits give low values; strain lacks LuxN and CqsS sensors; 0 = neutral-control median. AID 2094. 300,000 compounds, 0.4% hits. activity change, % at 7.5 µM; in the data active = activity change below about -75%, passing the limit was not always enough;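 note: luminescence divided by OD600 gain over 9 h not by final OD600 alone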
MsrA inh confirm: bovine MsrA inhibition, confirmed. shares compounds with MsrA inhibitor. purified bovine MsrA, absorbance read-out. inhibition, % at 15.5 µM. 2,300 compounds, 41% hits;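 note: coupled to thioredoxin reductase with NADPH and selenocystamine and DMSO as substrate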
Numbers stand for hits; n = inactive; x = no result given. Cut-off read from the data, not from the text of the source, unless noted: active = inhibition above about 4.5%; inactive = the rest.

SMILES	MsrA inhibitor	TbMetRS inhib	m5-HT2A agonist	AHR activator	bovine MsrA act	AI-2 QS modul	MsrA inh confirm
O=C1C=C(c2ccc(O)cc2)C[C@@H](c2ccc3c(c2)OCO3)C1	6.8	n	n	n	n	x	n
CCOC(=O)C1CCCN(S(=O)(=O)CCNC(=O)c2ccc3c(c2)OCO3)C1 (centres undefined)	n	n	n	n	n	n	x
O=C(NCC1CC1)c1cc([N+](=O)[O-])cc([N+](=O)[O-])c1	8.5	n	n	n	n	n	7.1
COc1ccc(/C=N\NC(=O)c2ccccc2Br)cc1COc1ccc(F)cc1	n	n	n	n	n	n	x
O=C(Nc1nc2c(Cl)ccc(Cl)c2s1)C1CC1	n	n	n	n	n	n	x
CCCC12CN(C(=O)c3ccco3)CC(CCC)(CN(C(=O)c3ccco3)C1)C2=O	n	n	n	n	n	n	x
N/C(=N\N=C\c1ccc2c(c1)OCO2)c1nonc1N	7.3	n	n	n	n	n	n
NCC(=O)Nc1ccc(Cl)cc1C(=O)c1ccc[nH]1	5.0	n	n	x	n	n	n
CCCOc1ccc(C(=O)Nc2ccc(S(=O)(=O)NC3=NCCCCC3)cc2)cc1	n	n	n	n	n	n	x
COc1ccc(Cl)cc1NC(=O)COC(=O)Cc1cc(OC)c(OC)c(OC)c1	n	n	n	n	n	x	x
COCCN(Cc1ccc(C)cc1)C(=O)[C@H]1O[C@@H](n2cnc(C(N)=O)n2)[C@H](O)[C@@H]1O	n	x	x	x	x	x	x
N#CC(C#N)=Cc1c[nH]c(=O)c(C#N)c1Nc1ccccc1	5.4	n	n	n	n	n	n
COc1ccc(/C=C/C(=O)c2ccc[nH]2)cc1OC	5.4	n	n	n	n	n	n
Cc1c(C(=O)Nc2ccc(F)cc2)sc2ncn(CC(=O)N3CCCCC3)c(=O)c12	n	n	n	n	n	n	x
CC(CC(=O)c1ccccc1)=NCCCN=C(C)CC(=O)c1ccccc1	5.2	n	n	x	n	x	n
CC/C(=N\Nc1ccc([N+](=O)[O-])cc1[N+](=O)[O-])c1ccc(O)cc1	6.7	n	n	n	n	n	n
Cc1cc(NC(=O)Nc2ccc(Cl)c(Cl)c2)no1	n	n	n	n	n	n	x
O=c1cc(-c2ccccc2Cl)oc2cccc(O)c12	n	n	n	n	n	n	x
O=C(Nc1ccccc1)Nc1ccc2ccccc2c1	n	n	n	n	n	n	x
Oc1ccccc1Oc1ncc(Br)c(N2CCOCC2)n1	n	n	n	n	n	n	x
Cc1cc[n+](-c2[nH]c(=O)sc2/C=N/N=C(\[O-])CCn2c3ccccc3c3ccccc32)cc1	n	n	n	n	n	n	x
O=C(Cn1ccc(C(F)(F)F)n1)N/N=C/c1ccc(N2CCOCC2)cc1	5.2	n	n	n	n	n	n
Cc1nc(N2CCc3ccccc3C2)[nH]c(=O)c1CCC(C)C	x	n	n	n	n	n	x
COc1ccc(CCNc2ncnc3sccc23)cc1OC	n	n	n	n	n	n	x
S=C(NCc1ccncc1)Nc1ccc(Cl)c(Cl)c1	n	n	n	n	n	n	x
SMILES	MsrA inhibitor	TbMetRS inhib	m5-HT2A agonist	AHR activator	bovine MsrA act	AI-2 QS modul	MsrA inh confirm
Nc1nccc(/C=C/c2c(F)cccc2Cl)n1	n	n	n	n	n	n	x
COc1ccc(C2CC(=O)C(c3ccc(F)cc3)=CN2Cc2ccccc2)cc1 (centres undefined)	n	x	x	x	x	x	x
CCCCCOc1ccc(C(=O)CCC(=O)NNC(=O)c2ccncc2)cc1	n	n	n	x	n	x	x
CCOc1ccc(N(C)S(=O)(=O)c2cc(-c3cc(C)no3)ccc2CC)cc1	15	n	n	n	n	n	15
CCN(CC)S(=O)(=O)c1cccc(C(=O)OCC(=O)NCCN2C(=O)CSC2=O)c1	n	n	n	n	n	x	x
NC(=O)Cn1nnc(-c2ccc(C(F)(F)F)cc2)n1	n	n	n	n	n	n	x
COc1ccc(/C=C/C(=O)O/N=C(\N)c2ccccn2)cc1OC	4.8	n	n	n	n	x	n
CCOc1ccc(N(C)S(=O)(=O)c2cc(-c3cc(C)no3)ccc2C)cc1	12	n	n	n	n	n	11
CCCCCCn1c(SCC(=O)c2c(N)n(C)c(=O)n(C)c2=O)nc2ccccc21	n	n	n	n	n	n	x
CN(C)C1=NC(=O)/C(=C\c2ccccc2)S1	6.5	n	n	n	n	n	n
CCn1cc(C(=O)N2CCN(c3ccc(C(C)=O)cc3)CC2)c2cc(OC)c(OC)cc2c1=O	6.5	n	n	n	n	x	n
Cc1ccc(Cl)cc1NC(=O)C[n+]1ccc(Cc2ccc([N+](=O)[O-])cc2)cc1	6.6	n	n	n	n	n	n
CN[C@H](C)C(=O)NC[C@H]1O[C@@H](n2ccc(N)nc2=O)[C@H](O)[C@@H]1O	n	n	n	x	n	x	x
Cc1cc(=O)[nH]c2c(C)cc(S(=O)(=O)Nc3ccc(O)cc3)cc12	9.2	n	n	n	n	n	4.7
Cc1ccc(OCC(=O)c2c(N)n(C)c(=O)n(C)c2=O)c([N+](=O)[O-])n1	n	n	n	n	n	x	x
CCN(CC)C(=O)c1ccc2sc([C@@H]3O[C@H](CO)[C@H](O)[C@H](O)[C@H]3O)nc2c1	n	n	n	x	n	x	x
COc1cc(C(C)=O)ccc1OCC(=O)NCc1ccccc1CN1CCCC1	n	n	n	x	n	x	x
COC(=O)C1=C(C)N(Cc2cccc(C(F)(F)F)c2)C(=NCC2CC2)NC1c1cccc(F)c1 (centres undefined)	n	x	x	x	x	x	x
CCC(C(=O)N1CCN(c2cccc(Cl)c2)CC1)c1ccccc1 (centres undefined)	n	n	n	n	n	n	x
Cn1cnc([N+](=O)[O-])c1Oc1ccccc1	n	n	n	n	n	n	x
Cc1ccc(C)c(S(=O)(=O)N2CCCOC2CNC(=O)C(=O)NC2CC2)c1 (centres undefined)	n	n	n	n	n	n	x
CCOc1[nH]n(-c2ccccc2)c(=O)c1C=NCc1ccncc1	n	n	n	n	n	n	x
Cn1c(/C(C#N)=C/Nc2ccccn2)nc2ccccc21	6.8	n	n	118.5	n	n	n
Cc1cccc(NC(=O)/C=C/c2cccs2)n1	5.0	n	n	n	n	n	n
COc1cc(NC(=O)c2ccc(F)cc2)c(OC)cc1NC(=O)CN1CCOCC1	n	n	n	n	n	n	x
Cc1c(Br)cccc1NC(=O)c1sccc1-n1cccc1	n	n	n	x	n	n	x
CC(C)NC(=O)C1(C)CCN1C(=O)C1(c2ccccc2)CC1 (centres undefined)	n	n	n	x	n	x	x
CN1CCN(c2ncnc3c2ncn3[C@H]2CN(Cc3ccccc3)C[C@@H](CO)O2)CC1	n	n	n	x	n	x	x

Screens (PubChem)
